High-throughput results (PubChem BioAssay)
PLC-beta3 inh: inhibitors of human phospholipase C beta3 | AID 720704 | 370,000 tested, 0.18% active | inhibition, % at 12.2 µM | Purified PLC-beta3, fluorogenic substrate, fluorescence; in the data active means inhibition above about 11%;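 further: 0% = median of compound wells on plate and 100% = full blocker control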
UCH37 DUB inh: blocks the human deubiquitinase UCH37; Q9Y5K5; purified proteasome/UCH37, Ub-AMC cleavage fluorescence; inhibition, % (concentration not given with the values); 330,000 tested, 0.33% active; AID 588478;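 active means mean inhibition over replicate wells above about 20%, limit read from the data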;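 further: 0% = compound-free wells with enzyme and 100% = wells lacking proteasome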
Target sequence (Q9Y5K5 whole entry, looked up): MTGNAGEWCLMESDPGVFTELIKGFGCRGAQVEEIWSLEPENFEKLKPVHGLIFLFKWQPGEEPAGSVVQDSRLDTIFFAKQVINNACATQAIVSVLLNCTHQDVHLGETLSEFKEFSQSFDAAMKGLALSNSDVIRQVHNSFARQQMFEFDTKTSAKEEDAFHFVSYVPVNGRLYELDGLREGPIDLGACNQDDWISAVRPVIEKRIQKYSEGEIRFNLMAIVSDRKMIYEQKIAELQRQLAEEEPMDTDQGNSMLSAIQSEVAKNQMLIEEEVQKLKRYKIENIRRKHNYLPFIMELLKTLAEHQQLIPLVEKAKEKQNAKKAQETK
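Material: human UCH37 enzyme supplied as purified proteasome complex / Amount: 0.15 nM proteasome as dispensed / Buffer or medium: pH 7.4 Tris-HCl (50 mM) with ovalbumin, ATP-MgCl2, DTT / Times: preincubation 30 min, reaction 25 min, room temperature / Technique: AMC fluorescence from Ub-AMC cleavage, excitation 355 nm, emission 460 nm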
PLC-gamma1 inh: blocks human PLC-gamma1 enzyme activity; inhibition, % at 12.2 µM; 370,000 tested, 0.84% active; AID 720700; purified PLC-gamma1, fluorogenic substrate, fluorescence
Rpn11 block: blocks the human proteasome subunit Rpn11. inhibition, % at 20 µM. 360,000 tested, 0.59% active. O00487. AID 588493. human 26S proteasome, Ub4-pepOG fluorescence polarization; 20S core pre-blocked with epoxomicin;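 active means inhibition at 20 µM, scaled to each plate's controls, above about 33%, limit read from the data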
Target sequence (O00487 whole entry, looked up): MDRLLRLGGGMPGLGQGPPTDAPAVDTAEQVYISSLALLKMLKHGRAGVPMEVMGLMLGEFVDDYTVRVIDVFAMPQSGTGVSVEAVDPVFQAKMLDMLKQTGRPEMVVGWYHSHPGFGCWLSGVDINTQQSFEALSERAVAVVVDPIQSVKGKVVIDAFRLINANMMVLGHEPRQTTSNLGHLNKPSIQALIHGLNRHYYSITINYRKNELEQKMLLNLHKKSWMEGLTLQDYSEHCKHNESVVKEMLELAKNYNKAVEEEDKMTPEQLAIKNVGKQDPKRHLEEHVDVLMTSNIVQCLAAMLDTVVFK
PLCg1 ctr: counter-screen for PLC-beta3 inhibitors: inhibitors of human PLC-gamma1 | shares compounds with PLC-gamma1 inh | purified PLC-gamma1, fluorogenic substrate, fluorescence | inhibition, % at 12.3 µM | 3,300 tested, 3.1% active | AID 743258
PLCbeta3 conf: human PLC-beta3 inhibition, confirmation; purified PLC-beta3, fluorogenic substrate fluorescence; shares compounds with PLC-gamma1 inh; 3,300 tested, 1% active; AID 743261; inhibition, % at 12.3 µM; in the data active means inhibition above about 11%
* = called active by the depositor; · = no result given. In the library only some 1.7% were active in any assay of this set; here they are far more common. Unless noted, no stated cut-off is given here; in the data, active means inhibition above about 9.5%; inactive means the rest.

SMILES	PLC-beta3 inh	UCH37 DUB inh	PLC-gamma1 inh	Rpn11 block	PLCg1 ctr	PLCbeta3 conf
CC(C)(C)n1nnnc1C(c1ccccc1)N1CCN(C(=O)C2CCCO2)CC1 (stereo not drawn)	4	·	9.9*	·	-6	2
Cc1cccc(NS(=O)(=O)c2ccc3c(c2)Cc2cc(S(=O)(=O)Nc4cccc(C)c4C)ccc2-3)c1C	4	3	10*	4	-7	-2
O=C(CCCNS(=O)(=O)c1ccc(Cl)c(Cl)c1)NCCc1ccccn1	-6	2	-1	-12	·	·
COc1ccc(-c2nn(-c3ccccc3)cc2C=NNC(=S)NC(C)C)cc1OC	·	-1	·	·	·	·
O=C(NN=Cc1ccccn1)c1cccc(NC(=O)c2ccccc2Cl)c1	·	2	·	·	·	·
CCCc1noc(-c2cccc([N+](=O)[O-])c2)n1	-4	0	-2	0	·	·
O=S(=O)(c1cc(O)ccc1O)c1cccc2c(S(=O)(=O)c3cc(O)ccc3O)cccc12	6	·	10*	30	8	9
Cn1c(=O)c2c(nc(-n3ccnc3)n2C)n(C)c1=O	3	-4	2	-2	·	·
Cc1ccccc1NC(C)C(=O)NN=Cc1c[nH]c2ccccc12 (stereo not drawn)	·	2	·	·	·	·
Cc1ccc(-c2c[n+](CC(=O)Nc3nc(-c4ccccc4)cs3)c3n2CCC3)cc1	11*	5	12*	5	4	3
COC(=O)C1=C(C)N(Cc2ccccc2C(F)(F)F)C(=NCc2ccc3c(c2)OCO3)NC1c1cccc(F)c1 (stereo not drawn)	1	·	1	·	·	·
O=C(Nc1ccccc1)c1cc(C2CCCCN2S(=O)(=O)c2ccccc2)on1 (stereo not drawn)	6	·	10*	-3	-3	-2
O=C(NCc1ccccc1)C1COc2ccccc2O1 (stereo not drawn)	10	3	9.8*	3	-8	0
Cc1nc2c(c(=O)c3ccccc3n2C)c(=O)n1C1CCCC1	-11	·	-1	·	·	·
S=C(Nc1ccccc1)Nc1ccccn1	4	·	1	-2	·	·
Cc1ccc(NC(=O)COC(=O)CC2CC3CCC2C3)cc1S(=O)(=O)N1CCOCC1 (stereo not drawn)	-2	1	11*	-1	-6	-4
CS(=O)(=O)N1CCN(C(=O)c2ccc(F)cc2)CC1	1	3	12*	-6	-2	0
Cc1cc(S(=O)(=O)Nc2ccc(C(=O)N3CCN(C(=O)c4ccco4)CC3)cc2)ccc1F	4	2	11*	-3	5	4
CC(C)(C)N(NC(=O)Nc1ccccc1)C(=O)c1ccccc1	8	0	13*	-5	-4	2
O=C(Nc1cccc(F)c1)C1CCN(c2nnnn2-c2ccccc2)CC1	0	3	4	-9	·	·
CCCCn1c(N)c(N(CC)C(=O)c2ccccc2F)c(=O)[nH]c1=O	6	2	12*	8	-3	1
CCn1c(CCNC(=O)c2ccc(C)cc2)n[nH]c1=S	4	-3	1	0	·	·
COc1cc(C(=O)Nc2cccc3cccnc23)cc(OC)c1OC	-4	3	1	-1	·	·
COc1ccc(OCC(=O)NN=Cc2ccc(OC)c(OC)c2C(=O)O)cc1	·	1	·	·	·	·
O=[N+]([O-])c1ccc(S(=O)(=O)NN=Cc2ccco2)cc1	·	2	·	·	·	·
SMILES	PLC-beta3 inh	UCH37 DUB inh	PLC-gamma1 inh	Rpn11 block	PLCg1 ctr	PLCbeta3 conf
Cc1ccc(C(=O)/C=C/c2c[nH]c3ccccc23)cc1	-192	-6	-173	21	·	·
O=C(CS(=O)c1cccc(C(F)(F)F)c1)Nc1ccc(Cl)cc1Cl (stereo not drawn)	3	6	17*	8	13*	4
Cc1ccccc1N1CCN(CCCN2C(=O)CC(=C(c3ccccc3)c3ccccc3)C2=O)CC1	-4	2	8	4	·	·
CCOC(=O)C(NC(=O)c1ccccc1F)(Nc1cc(C)on1)C(F)(F)F (stereo not drawn)	12*	4	5	-2	-2	-2
COC(=O)[C@]12C[C@H](CC(=O)N3CCCC3)C(=O)N(CCC3=CCCCC3)C1=C[C@H](C1CCCC1)O[C@@H]2C	1	·	11*	·	-3	0
Cc1nn(C)cc1-c1cc(C(=O)O)c2ccccc2n1	-103	-225	-100	-4	·	·
Cc1ccc2cc(F)ccc2n1	-1	·	3	·	·	·
CN(C(=O)CSc1nnc(Cc2ccccc2F)n1N)C1CCS(=O)(=O)C1 (stereo not drawn)	-2	1	-2	2	·	·
CC(=NN=C(N)N)c1cc(Cl)ccc1Cl	·	2	·	·	·	·
COc1cccc(CNCc2ccccn2)c1OC	14*	1	3	14	-6	-4
Cc1ccc(CN2CCC[C@]3(N[C@H](c4ccccc4)[C@@H]4C(=O)N(Cc5ccccc5)C(=O)[C@@H]43)C2=O)cc1	0	·	1	-8	·	·
COc1ccccc1C1C2=C(N=c3sc(=Cc4cccc(OCC(=O)O)c4)c(=O)n31)c1ccccc1CC2 (stereo not drawn)	·	12	·	·	·	·
O=C(CSc1nnnn1-c1ccccc1)Nc1ccc(Cl)cc1	4	2	14*	6	-7	-2
O=C1OCC(Cn2c3ccccc3c3ccccc32)O1 (stereo not drawn)	2	-1	11*	-4	-8	-6
C=CCN1C(=O)C(Cc2ccc(F)cc2)SC1=NN=Cc1cccs1 (stereo not drawn)	·	2	·	·	·	·
Cc1ccc(S(=O)(=O)NC(C)(C)CSc2nncn2N)cc1	3	4	11*	0	0	2
NC(=O)CC(NC(=O)Cc1ccc(Br)cc1)c1ccc(NC2CCN(Cc3ccccc3)CC2)c([N+](=O)[O-])c1 (stereo not drawn)	9	4	8	8	·	·
O=C(CSc1nnc(-c2ccccc2)n1Cc1ccco1)Nc1ccc(OCc2ccccc2)cc1	7	·	11*	·	1	0
COc1cc(/C=C2\SC(=S)N(NC(=O)c3ccccc3O)C2=O)ccc1O	-82	11	-50	·	·	·
C=CCn1c(SCCN2C(=O)c3ccccc3C2=O)nc2scc(-c3ccc(F)cc3)c2c1=O	6	-16	13*	-4	-4	-2
O=C(O)CN(c1cccc(C(F)(F)F)c1)S(=O)(=O)c1ccccc1	1	2	0	-2	·	·
Cc1cc(C)cc(N(CC(=O)NC2CCCC2)S(=O)(=O)c2c(C)[nH]c(=O)[nH]c2=O)c1	6	1	11*	-5	1	-7
N#Cc1c(NC(=O)C2CC(c3ccccc3O)=NO2)sc2c1CCC2 (stereo not drawn)	0	2	14*	-2	-4	-2
CCN(CC(=O)Nc1ccccc1C(F)(F)F)C(=O)c1oc2c(Cl)cccc2c1C	6	·	13*	14	4	-1
COc1ccc(C(CC2(O)C(=O)Nc3ccccc32)=NO)cc1 (stereo not drawn)	·	3	·	·	·	·
CCCNC(=S)Nc1ccc(Nc2ccccc2)cc1	1	2	4	-1	·	·
COc1ccc2c(c1)CCCC21NC(=O)N(CC(=O)N2CC(C)OC(C)C2)C1=O (stereo not drawn)	0	1	13*	-8	-1	-2
